≈ marks a conversion by molar mass, not a printed value. Blank lines part the entries; values can stand above or below the molecule they belong to. Calls of active or inactive are those of the source. No cut-off for these calls is given here.
Tests used:
[1] = target: T1, Metabotropic glutamate receptor 5 (Homo sapiens, UniProt P41594); assay: Displacement of [3H]-ABP688 from human mGluR5 expressed in HEK293 cells after 60 mins by scintillation counting; type: cell-based
[2] = Kinetic solubility of the compound in potassium phosphate buffer after 4 hrs; type: physicochemical; details: read-out: Kinetic_solubility
In short: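 Kinetic solubility: compound from 10 mM DMSO stock diluted into 25 mM potassium phosphate buffer and shaken 4 h. Supernatant analyzed by UPLC with PDA detection at 254 nm.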

[3] = test system: Liver microsomes; assay: Intrinsic clearance in human liver microsomes; type: ADME, Microsome; design: unit not given here
[4] = target: T2, Metabotropic glutamate receptor 1 (Rattus norvegicus, UniProt P23385); assay: Agonist activity at rat mGluR1 expressed in HEK293 cells assessed as Ca2+ mobilization by FLIPR assay; type: functional, cell-based
In short: (§1)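 Rat mGluR1 stably in HEK293 cells (1.5% calf serum medium), seeded 24 h earlier, Fluo-4 loaded 1 h at 37 °C in HBSS/HEPES pH 7.4 with probenecid. Curves fitted with Hill equation.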

[5] = target: T1, Metabotropic glutamate receptor 5; assay: Antagonist activity at human mGluR5 expressed in HEK293 cells assessed as inhibition of Ca2+ mobilization by FLIPR assay; type: functional, cell-based
[6] = test system: Liver microsomes; assay: Intrinsic clearance in rat liver microsomes; type: ADME, Microsome
[7] = target: T2, Metabotropic glutamate receptor 1; assay: Antagonist activity at rat mGluR1 expressed in HEK293 cells assessed as inhibition of Ca2+ mobilization by FLIPR assay; type: functional, cell-based; in short: as §1
[8] = Plasma protein binding in human; type: ADME, cell-free; details: read-out: PPB (converted)
[9] = test system: Liver; assay: Intrinsic clearance in mouse liver microsomes; type: ADME, Microsome
[10] = Drug uptake in CD-1 mouse brain at 10 mg/kg, sc at 1 hr; type: ADME, organism-based; design: dose 10 mg/kg, route subcutaneous; details: read-out: Drug uptake
In short: (§2)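 CD-1 mice (n = 2), 10 mg/kg SC in 20% hydroxypropyl-β-cyclodextrin in water. Brain and plasma sampled at 1 h; averages reported. Quantification limits were 2 ng/g for brain and 2 ng/mL for plasma. Kupp is the ratio of unbound brain to unbound plasma concentration.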

[11] = Drug uptake in CD-1 mouse brain at 10 mg/kg, po at 1 hr; type: ADME, organism-based; design: dose 10 mg/kg, route oral; details: read-out: Drug uptake
[12] = Ratio of drug uptake in brain to plasma of CD-1 mouse at 10 mg/kg, po at 1 hr; type: ADME, organism-based; design: dose 10 mg/kg, route oral; details: read-out: BPR
[13] = test system: Mus musculus; assay: Anxiolytic-like activity in mouse at 30 mg/kg, sc measured after 1 hr by marble burying test; type: functional, organism-based; design: dose 30 mg/kg
In short: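 Male CD-1 mice, n = 12 per group, given 3, 10 or 30 mg/kg sc in 20% HPβCD (5 mL/kg); buspirone 10 mg/kg sc in water as positive control. Mice were placed singly in cages for a 30 min session, and marbles buried out of 20 were counted. One-way ANOVA with Dunnett's test.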

[14] = test system: Plasma; assay: Fraction unbound in mouse plasma; type: ADME, cell-free
[15] = Ratio of drug uptake in brain to plasma of CD-1 mouse at 10 mg/kg, sc at 1 hr; type: ADME, organism-based; design: dose 10 mg/kg, route subcutaneous; details: read-out: BPR; in short: as §2
[16] = Ratio of fraction unbound in brain to plasma of CD-1 mouse brain at 10 mg/kg, sc at 1 hr; type: ADME, organism-based; design: dose 10 mg/kg, route subcutaneous; details: in vivo; in short: as §2
[17] = Fraction unbound in mouse brain; type: ADME, tissue-based
[18] = Plasma concentration in CD-1 mouse at 10 mg/kg, po at 1 hr; type: ADME, organism-based; design: dose 10 mg/kg, route oral
[19] = Plasma concentration in CD-1 mouse at 10 mg/kg, sc at 1 hr; type: ADME, organism-based; design: dose 10 mg/kg, route subcutaneous; in short: as §2

T2 sequence (P23385 whole entry): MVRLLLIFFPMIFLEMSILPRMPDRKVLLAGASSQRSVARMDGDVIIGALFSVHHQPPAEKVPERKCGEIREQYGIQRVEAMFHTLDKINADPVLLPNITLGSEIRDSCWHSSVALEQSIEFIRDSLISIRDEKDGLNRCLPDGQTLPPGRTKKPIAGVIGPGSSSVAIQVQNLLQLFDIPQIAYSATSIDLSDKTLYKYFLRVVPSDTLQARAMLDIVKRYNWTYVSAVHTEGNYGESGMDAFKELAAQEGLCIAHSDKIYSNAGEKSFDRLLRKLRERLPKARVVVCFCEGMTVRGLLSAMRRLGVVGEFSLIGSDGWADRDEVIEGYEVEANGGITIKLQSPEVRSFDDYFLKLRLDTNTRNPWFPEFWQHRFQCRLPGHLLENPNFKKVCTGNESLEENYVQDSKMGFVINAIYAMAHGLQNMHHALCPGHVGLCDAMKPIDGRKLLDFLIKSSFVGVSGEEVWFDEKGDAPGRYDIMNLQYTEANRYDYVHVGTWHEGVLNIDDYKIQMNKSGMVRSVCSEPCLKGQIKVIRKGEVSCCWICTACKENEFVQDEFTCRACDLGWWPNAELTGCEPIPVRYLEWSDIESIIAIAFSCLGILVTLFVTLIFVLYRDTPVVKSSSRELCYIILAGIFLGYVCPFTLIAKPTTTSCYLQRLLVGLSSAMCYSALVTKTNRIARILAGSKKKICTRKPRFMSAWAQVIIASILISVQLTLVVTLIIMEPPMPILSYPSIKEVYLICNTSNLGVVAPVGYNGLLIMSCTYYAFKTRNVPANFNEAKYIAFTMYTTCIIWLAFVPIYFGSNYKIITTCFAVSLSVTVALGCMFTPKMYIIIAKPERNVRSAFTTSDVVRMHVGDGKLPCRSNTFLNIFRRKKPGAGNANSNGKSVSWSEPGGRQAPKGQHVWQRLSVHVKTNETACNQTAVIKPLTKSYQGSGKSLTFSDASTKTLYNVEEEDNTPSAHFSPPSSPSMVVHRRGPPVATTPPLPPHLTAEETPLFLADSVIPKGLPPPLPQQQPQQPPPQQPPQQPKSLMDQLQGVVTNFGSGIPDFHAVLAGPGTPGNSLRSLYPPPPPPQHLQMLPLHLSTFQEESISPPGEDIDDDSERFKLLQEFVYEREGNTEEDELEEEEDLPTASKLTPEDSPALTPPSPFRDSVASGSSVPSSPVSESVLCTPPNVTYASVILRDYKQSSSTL
T1 sequence (P41594 whole entry): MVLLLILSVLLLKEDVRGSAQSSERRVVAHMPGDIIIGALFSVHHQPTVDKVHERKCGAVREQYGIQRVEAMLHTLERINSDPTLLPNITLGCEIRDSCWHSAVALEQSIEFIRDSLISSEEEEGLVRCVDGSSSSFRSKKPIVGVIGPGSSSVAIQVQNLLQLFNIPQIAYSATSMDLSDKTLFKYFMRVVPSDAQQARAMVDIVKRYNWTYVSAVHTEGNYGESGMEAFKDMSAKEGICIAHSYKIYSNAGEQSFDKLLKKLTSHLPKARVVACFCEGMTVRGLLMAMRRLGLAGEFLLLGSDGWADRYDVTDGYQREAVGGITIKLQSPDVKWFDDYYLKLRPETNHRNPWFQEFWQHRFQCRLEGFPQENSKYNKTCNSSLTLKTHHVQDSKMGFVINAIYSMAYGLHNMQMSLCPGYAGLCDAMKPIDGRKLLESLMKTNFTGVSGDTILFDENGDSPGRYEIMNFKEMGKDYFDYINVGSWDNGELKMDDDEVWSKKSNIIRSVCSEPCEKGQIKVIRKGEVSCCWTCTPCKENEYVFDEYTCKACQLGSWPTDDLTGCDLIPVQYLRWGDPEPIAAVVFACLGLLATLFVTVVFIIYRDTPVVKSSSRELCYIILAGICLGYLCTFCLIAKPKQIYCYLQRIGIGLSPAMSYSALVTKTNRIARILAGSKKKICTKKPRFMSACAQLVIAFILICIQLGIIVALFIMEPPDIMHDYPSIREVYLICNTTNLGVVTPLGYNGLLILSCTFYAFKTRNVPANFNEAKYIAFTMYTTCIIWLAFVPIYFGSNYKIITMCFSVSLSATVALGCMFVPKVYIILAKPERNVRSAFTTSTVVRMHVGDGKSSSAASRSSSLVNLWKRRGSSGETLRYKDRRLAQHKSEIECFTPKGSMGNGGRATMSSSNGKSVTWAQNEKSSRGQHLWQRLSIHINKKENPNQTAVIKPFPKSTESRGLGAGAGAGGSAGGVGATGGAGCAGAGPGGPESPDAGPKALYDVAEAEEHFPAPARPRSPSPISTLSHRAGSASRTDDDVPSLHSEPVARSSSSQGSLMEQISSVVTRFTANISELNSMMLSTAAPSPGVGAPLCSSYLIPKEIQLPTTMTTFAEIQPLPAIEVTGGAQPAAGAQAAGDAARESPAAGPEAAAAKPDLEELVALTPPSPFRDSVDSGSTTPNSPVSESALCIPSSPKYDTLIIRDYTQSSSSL

Structure (SMILES): O=C(Cc1ccccn1)N[C@H]1CCC[C@H](NC(=O)c2cccc(Cl)c2)C1 (relative stereo)
IC50 [5]: > 10000 nM

Structure (SMILES): CN(C(=O)c1cccc(Cl)c1)C1CCCC(N(C)C(=O)c2cccc(Cl)c2)C1 (stereo not given)
IC50 [5]: > 10000 nM

Structure (SMILES): COc1cccc(C(=O)NC2CCCC(NC(=O)c3ccccn3)C2)c1 (mixture of isomers)
IC50 [5]: > 10000 nM

Structure (SMILES): N#Cc1cccc(C(=O)N[C@@H]2CCC[C@H](NC(=O)c3ccccn3)C2)c1 (relative stereo)
IC50 [5]: > 10000 nM

Structure (SMILES): O=C(NC1CCCC2(CN=C(c3cccc(Cl)c3)O2)C1)c1cccnc1 (mixture of isomers)
IC50 [5]: > 10000 nM

Structure (SMILES): O=C(N[C@H]1CCC[C@H](NC(=O)c2ccccn2)C1)c1cccc(Cl)c1
IC50 [5]: > 10000 nM

Structure (SMILES): CN(C(=O)c1cccc(Cl)c1)C1CCCC(NC(=O)c2cccc(Cl)c2)C1 (stereo not given)
IC50 [5]: > 10000 nM

Structure (SMILES): O=C(N[C@H]1CCC[C@H](NC(=O)c2cccc(Cl)c2)C1)c1cccc(F)c1
IC50 [5]: 9600 nM

Structure (SMILES): O=C(N[C@@H]1CCC[C@@H](C(=O)Nc2ccccn2)C1)c1cccc(Cl)c1
IC50 [5]: 5000 nM

Structure (SMILES): O=C(NC1CCCC2(CN=C(c3cccc(Cl)c3)O2)C1)c1ccncc1 (mixture of isomers)
IC50 [5]: > 10000 nM

Structure (SMILES): N#Cc1cccc(C(=O)N[C@@H]2CCC[C@@H](C(=O)Nc3ccccn3)C2)c1
IC50 [5]: > 10000 nM

Structure (SMILES): Cc1cccnc1C(=O)N[C@H]1CCC[C@H](NC(=O)c2cccc(Cl)c2)C1 (relative stereo)
IC50 [5]: 7840 nM

The next molecules have a lower IC50 [5] than those just listed; values first:

Ki [1]: 1270 nM | solubility kinetic at 4 h [2]: 240 µM (≈ 83.6 µg/mL) | Intrinsic clearance [3]: 0.5 | EC50 [4]: > 10000 nM | IC50 [5]: 231 nM | Intrinsic clearance [6]: 8.3 mL/min | IC50 [7]: > 10000 nM | fraction unbound [8]: 0.157 | Intrinsic clearance [9]: 1.8 mL/min
Structure (SMILES): N#Cc1cccc(C(=O)N[C@@H]2CCC[C@@H](NC(=O)c3ccccn3)C2)c1

IC50 [5]: 2910 nM
Structure (SMILES): O=C(N[C@@H]1CCC[C@@]2(CN=C(c3cccc(Cl)c3)O2)C1)c1ccccn1

Ki [1]: 674 nM | IC50 [5]: 266 nM
Structure (SMILES): COc1ccc(C(=O)N[C@H]2CCC[C@H](NC(=O)c3cccc(Cl)c3)C2)cc1 (relative stereo)

IC50 [5]: 1150 nM
Structure (SMILES): O=C(N[C@H]1CCC[C@H](NC(=O)c2ccccn2)C1)c1ccccn1

concentration at 1 h [10]: 910 nM | concentration at 1 h [11]: 9 nM | Kp at 1 h [12]: 0.5 | Intrinsic clearance [3]: 13 | EC50 [4]: > 10000 nM | IC50 [5]: 23 nM | Intrinsic clearance [6]: 48 mL/min | Cp(f) [14]: 0.2% | IC50 [7]: > 10000 nM | Kp at 1 h [15]: 0.8 | Ratio [16]: 1.1 | fraction unbound [17]: 0.003 | Intrinsic clearance [9]: 12.5 mL/min | concentration at 1 h [18]: 17 nM | concentration at 1 h [19]: 1180 nM
Structure (SMILES): Cc1cccc(C(=O)N[C@H]2CCC[C@]3(CN=C(c4cccc(Cl)c4)O3)C2)n1
Activity [13]: Active

Ki [1]: 492 nM | IC50 [5]: 194 nM
Structure (SMILES): O=C(N[C@H]1CCC[C@H](NC(=O)c2cccc(Cl)c2)C1)c1ccc(F)cc1 (relative stereo)

Ki [1]: 320 nM | IC50 [5]: 86 nM
Structure (SMILES): O=C(NC1CCCC(NC(=O)c2cccc(Cl)c2)C1)c1cccc(F)c1 (racemic)

IC50 [5]: 1000 nM
Structure (SMILES): Cc1cccc(C(=O)N[C@H]2CCC[C@H](NC(=O)c3ccccn3)C2)c1 (relative stereo)

IC50 [5]: 468 nM
Structure (SMILES): O=C(N[C@H]1CCC[C@H](C(=O)Nc2cccc(Cl)c2)C1)c1ccccn1

Ki [1]: 445 nM | IC50 [5]: 300 nM
Structure (SMILES): O=C(N[C@H]1CCC[C@H](NC(=O)c2cccc(Cl)c2)C1)c1ccncc1 (relative stereo)

IC50 [5]: 1510 nM
Structure (SMILES): O=C(N[C@@H]1CCC[C@H](NC(=O)c2ccccn2)C1)c1cccc(Cl)c1 (relative stereo)

From ChEMBL document CHEMBL2331336, “Discovery and structure-activity relationship of 1,3-cyclohexyl amide derivatives as novel mGluR5 negative allosteric modulators” (Bioorg Med Chem Lett, 2013)
